In ChEMBL document CHEMBL1124441, “Synthesis of congeners and prodrugs. 3. Water-soluble prodrugs of taxol with potent antitumor activity” (1989):

Assays:
Assay type in all cases: functional, Mus musculus
Details in all cases: route intraperitoneal
B16 [1] = assay: Antitumor activity in B16 Melanoma system animals is indicated by survivors on day 4 at a dose of 25 mg/kg intraperitoneally
In short: (§1)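 B16 melanoma, 10^6 cells inoculated ip on day 0. Ip treatment started day 1, schedule Q01Dx09 (one dose daily for 9 days). The score is live animals on day 4 over total animals; early deaths are taken as drug toxicity.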

B16 [2] = assay: Percent of median lifetime of test animals divided by the median lifetime of control animals at a dose of 25 mg/kg intraperitoneally
In short: (§2)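 B16 melanoma inoculated ip (10⁶ cells) on day 0. Daily ip treatment for 9 days (Q01Dx09) begins day 1, dosed per injection in mg/kg. %T/C is the median lifespan of treated animals divided by that of tumored untreated controls, ×100. Cures are animals alive on the last test day. Toxic deaths are assessed on day 4.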

B16 [3] = assay: Percent of median lifetime of test animals divided by the median lifetime of control animals at a dose of 12.5 mg/kg intraperitoneally; in short: as §2
B16 [4] = assay: Antitumor activity in B16 Melanoma system animals is indicated by survivors on day 4 at a dose of 6.25 mg/kg intraperitoneally; in short: as §1
B16 [5] = assay: Antitumor activity in B16 Melanoma system animals is indicated by survivors on day 4 at a dose of 50 mg/kg intraperitoneally; in short: as §1
B16 [6] = assay: Difference in body weight in grams between test and control animals at a dose of 6.25 mg/kg intraperitoneally
In short: (§3)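 B16 melanoma system: 10⁶ tumor cells inoculated ip on day 0. Drug given ip once daily for 9 days (Q01Dx09) starting day 1, dose as mg/kg body weight per injection. Read-out is the body-weight difference in grams, treated minus control animals. Early deaths, taken as toxicity, are scored on day 4.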

B16 [7] = assay: Percent of median lifetime of test animals divided by the median lifetime of control animals at a dose of 6.25 mg/kg intraperitoneally; in short: as §2
B16 [8] = assay: Difference in body weight in grams between test and control animals at a dose of 25 mg/kg intraperitoneally; in short: as §3
B16 [9] = assay: Difference in body weight in grams between test and control animals at a dose of 12.5 mg/kg intraperitoneally; in short: as §3
B16 [10] = assay: Difference in body weight in grams between test and control animals at a dose of 50 mg/kg intraperitoneally; in short: as §3
B16 [11] = assay: Percent of median lifetime of test animals divided by the median lifetime of control animals at a dose of 50 mg/kg intraperitoneally; in short: as §2
B16 [12] = assay: Antitumor activity in B16 Melanoma system animals is indicated by survivors on day 4 at a dose of 12.5 mg/kg intraperitoneally; in short: as §1
B16 [13] = assay: Difference in body weight in grams between test and control animals at a dose of 12.25 mg/kg intraperitoneally
In short: (§4)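 B16 melanoma, 10^6 cells ip on day 0, then ip dosing from day 1, once daily for 9 days (Q01Dx09). The value is the body-weight difference in grams, treated minus tumored control animals.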

B16 [14] = assay: Antitumor activity in B16 Melanoma system animals is indicated by survivors on day 4 at a dose of 24.5 mg/kg intraperitoneally; in short: as §1
B16 [15] = assay: Difference in body weight in grams between test and control animals at a dose of 6.13 mg/kg intraperitoneally; in short: as §4
B16 [16] = assay: Percent of median lifetime of test animals divided by the median lifetime of control animals at a dose of 12.25 mg/kg intraperitoneally
In short: (§5)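 B16 melanoma, 10^6 cells ip on day 0, ip treatment from day 1, Q01Dx09 (single dose daily for 9 days). %T/C is median lifetime of treated over untreated tumored controls, times 100. Early deaths are assessed on day 4 for toxicity. Cures are animals alive on the last test day.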

B16 [17] = assay: Percent of median lifetime of test animals divided by the median lifetime of control animals at a dose of 6.13 mg/kg intraperitoneally; in short: as §5
B16 [18] = assay: Difference in body weight in grams between test and control animals at a dose of 24.5 mg/kg intraperitoneally; in short: as §4
B16 [19] = assay: Antitumor activity in B16 Melanoma system animals is indicated by survivors on day 4 at a dose of 12.25 mg/kg intraperitoneally; in short: as §1
B16 [20] = assay: Percent of median lifetime of test animals divided by the median lifetime of control animals at a dose of 49 mg/kg intraperitoneally; in short: as §5
B16 [21] = assay: Antitumor activity in B16 Melanoma system animals is indicated by survivors on day 4 at a dose of 49 mg/kg intraperitoneally; in short: as §1
B16 [22] = assay: Antitumor activity in B16 Melanoma system animals is indicated by survivors on day 4 at a dose of 6.13 mg/kg intraperitoneally; in short: as §1
B16 [23] = assay: Difference in body weight in grams between test and control animals at a dose of 49 mg/kg intraperitoneally; in short: as §4
B16 [24] = assay: Percent of median lifetime of test animals divided by the median lifetime of control animals at a dose of 24.5 mg/kg intraperitoneally; in short: as §5

Question: With `CC(=O)OC1C(=O)[C@@]2(C)[C@H]([C@H](OC(=O)c3ccccc3)[C@]3(O)CC(OC(=O)C(OC(=O)CCC(=O)O)C(NC(=O)c4ccccc4)c4ccccc4)C(C)=C1C3(C)C)[C@]1(OC(C)=O)CO[C@@H]1C[C@@H]2O.CNC[C@H](O)[C@@H](O)[C@H](O)[C@H](O)CO` (some centres undefined) as the molecule, how does the Activity (B16 [1]) read?
Answer: Its Activity is 10.

Question: What about the T/C (B16 [2]) of the same molecule?
Answer: The T/C was 176%.

Question: And the T/C (B16 [3])?
Answer: The T/C was 134%.

Question: What about the Activity (B16 [4]) of the same molecule?
Answer: The Activity was 10.

Question: And the Activity (B16 [5])?
Answer: The Activity was 10.

Question: And the Weight difference (B16 [6])?
Answer: Its Weight difference is -0.2 g.

Question: What about the T/C (B16 [7]) of the same molecule?
Answer: The T/C was 125%.

Question: And the Weight difference (B16 [8])?
Answer: Its Weight difference is 0.3 g.

Question: What about the Weight difference (B16 [9]) of the same molecule?
Answer: Its Weight difference is 0.3 g.

Question: What about the Weight difference (B16 [10]) of the same molecule?
Answer: Its Weight difference is -0.6 g.

Question: And the T/C (B16 [11])?
Answer: Its T/C is 241%.

Question: What about the Activity (B16 [12]) of the same molecule?
Answer: Its Activity is 10.

Question: Which results are given for `CC(=O)OC1C(=O)[C@@]2(C)[C@H]([C@H](OC(=O)c3ccccc3)[C@]3(O)CC(OC(=O)C(OC(=O)CCCC(=O)[O-])C(NC(=O)c4ccccc4)c4ccccc4)C(C)=C1C3(C)C)[C@]1(OC(C)=O)CO[C@@H]1C[C@@H]2O.[Na+]` (some centres undefined)?
Answer: Weight difference (B16 [13]): 0.6 g; Activity (B16 [14]): 7; Weight difference (B16 [15]): 0.4 g; T/C (B16 [16]): 192%; T/C (B16 [17]): 159%; Weight difference (B16 [18]): 1.5 g; Activity (B16 [19]): 8; T/C (B16 [20]): 339%; Activity (B16 [21]): 7; Activity (B16 [22]): 8; Weight difference (B16 [23]): 0.8 g; T/C (B16 [24]): 225%
